Published values of several laboratories.
Protocols differ between the studies behind these lines.
Target: Ribosomal protein S6 kinase beta-1 (RPS6KB1, Homo sapiens, UniProt P23443)
Read-out: enzyme activity
Action: inhibitor

FC(F)c1nc2ccccc2n1-c1nc(N2CCOCC2)nc(N2CCOCC2)n1 gave a remaining activity of 98% (10 µM).
With O=C(Nc1cnn(-c2csc(C(=O)NC3COC3)c2)c1)Nc1ccccc1Cl the remaining activity was 92.1% (5 µM).
The remaining activity of CCCOc1ccc(OC)c(F)c1C(=O)c1ccc(C(=O)N[C@@H]2CNC[C@H]2NC(=O)c2ccc3[nH]ncc3c2)cc1 is reported as 2% (10 µM).
For COc1cc(Nc2cnc(C#N)c(O[C@H](C)CN(C)C)n2)ncc1-c1cnn(C)c1, the remaining activity was 85% (radiometric; 10 µM).
For CC(C)(C)C(=O)c1sc(NC2CCCCC2)nc1N, the remaining activity was 86% (10 µM).
The remaining activity of Oc1cccc(-c2nc(N3CCOCC3)c3oc4ncccc4c3n2)c1 is reported as 90% (10 µM).
For Nc1nc(Nc2ccccc2)sc1C(=O)c1c(F)cccc1F, the remaining activity was 57% (10 µM).
With O=C(Nc1cnn(-c2csc(C(=O)NC3COC3)c2)c1)Nc1c(F)cccc1Cl the remaining activity was 97.7% (5 µM).
The remaining activity of Cc1[nH]c(/C=C2\C(=O)Nc3ccc(F)cc32)c(C)c1C(=O)N[C@H]1CCN(C(=O)N(C)C)C1 is reported as 84% (0.1 µM).
CC(C)(C)c1nc(-c2cccc(NS(=O)(=O)c3c(F)cccc3F)c2F)c(-c2ccnc(N)n2)s1 gave a remaining activity of 75% (radiometric; 1 µM).
Cc1cnc(NC2CCOCC2)nc1-n1cnc(C(=O)NC(CN)c2cc(F)cc(Cl)c2)c1 (stereo not drawn) has a remaining activity of 71% (radiometric; 1 µM).
CCN(CC)CCNC(=O)c1c(C)[nH]c(/C=C2\C(=O)Nc3ccc(F)cc32)c1C gave a remaining activity of 79% (0.1 µM).
